Assay results: ChEMBL document CHEMBL1131165, “Inhibitors of acyl-CoA:cholesterol O-acyltransferase. 3. Discovery of a novel series of N-alkyl-N-[(fluorophenoxy)benzyl]-N'-arylureas with weak toxicological effects on adrenal glands” (J Med Chem, 1998)
Calls of active or inactive are those of the source. No cut-off for these calls is given here.

Assays:
[1] = system: Rattus norvegicus; assay: In vivo hypocholesterolemic activity in cholesterol-fed rats by oral administration in a cholesterol enriched diet; type: functional
How it was run: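 Rats were fed a cholesterol-enriched diet, and compound was given orally as an admixture in that diet. Read-out is plasma total cholesterol against control, expressed as ED50 (the dose reducing it by 50%) or as percent reduction at the stated dose. Significance was tested by unpaired, two-tailed Student's t-test.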

[2] = system: Rattus norvegicus; assay: Percent reduction in cholesterol levels in rats at >0.1 mg/kg; type: functional
How it was run: (§1)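 In cholesterol-fed rats, compound was given orally either as a dietary admixture or by gavage in PEG400. Read-out is the percent reduction of plasma total cholesterol versus control at the dose indicated. Significance was assessed by unpaired, two-tailed Student's t-test.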

[3] = molecular target: T1, O-acyltransferase (Oryctolagus cuniculus, UniProt G1SFD9); assay: In vitro inhibition of acyl coenzyme A:cholesterol acyltransferase (ACAT) from rabbit intestinal microsomes
T1 sequence (G1SFD9 1-524): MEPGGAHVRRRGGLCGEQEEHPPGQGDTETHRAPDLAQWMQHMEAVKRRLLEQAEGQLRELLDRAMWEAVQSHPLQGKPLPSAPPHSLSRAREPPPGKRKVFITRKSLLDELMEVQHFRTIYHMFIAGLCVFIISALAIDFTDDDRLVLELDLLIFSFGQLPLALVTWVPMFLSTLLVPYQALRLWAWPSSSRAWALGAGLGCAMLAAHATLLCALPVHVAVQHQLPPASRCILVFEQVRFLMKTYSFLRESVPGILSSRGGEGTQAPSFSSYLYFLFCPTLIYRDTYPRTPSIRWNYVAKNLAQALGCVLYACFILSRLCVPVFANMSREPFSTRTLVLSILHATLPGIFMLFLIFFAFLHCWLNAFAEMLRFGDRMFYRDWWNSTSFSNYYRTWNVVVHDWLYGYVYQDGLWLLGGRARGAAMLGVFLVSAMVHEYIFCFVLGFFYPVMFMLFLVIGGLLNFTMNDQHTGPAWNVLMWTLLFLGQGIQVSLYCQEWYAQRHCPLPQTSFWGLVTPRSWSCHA
How it was run: (§2)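 Enzyme source is microsomes from rabbit intestine. Read-out is the concentration giving 50% inhibition of ACAT activity (IC50, nM). Some IC50 values were estimated relative to the IC50 of a reference inhibitor tested on the same enzyme batch.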

[4] = Adrenal toxicity in rabbits at 5 mg/kg i.v., expressed as drug-induced necrosis; + indicates necrosis observed; type: organism-based, Oryctolagus cuniculus; set-up: dose 5 mg/kg, route intravenous; conditions: rabbit, in vivo, iv
How it was run: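 Rabbits (n = 2) given a single 5 mg/kg iv dose as a solution in PEG400. Adrenal glands were examined for drug-induced necrosis of zona fasciculata cortical cells at 24 h after dosing. Each result is scored against controls as observed (+) or not observed (-).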

[5] = system: Rattus norvegicus; assay: In vivo hypocholesterolemic activity in cholesterol-fed rats by oral administration by gavage in PEG400 as a vehicle; type: functional
How it was run: (§3)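 Cholesterol-fed rats were dosed orally by gavage with PEG400 as vehicle. Plasma total cholesterol was compared with control and reported as ED50 (the dose reducing it by 50%) or as percent reduction at the dose given. Significance was tested by unpaired two-tailed Student's t-test.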

[6] = In vitro inhibitory activity against acetylated LDL-induced accumulation of cholesteryl esters in mouse peritoneal macrophages; type: functional
How it was run: (§4)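 Mouse peritoneal macrophages were exposed to acetylated LDL, which induces accumulation of cholesteryl esters. Read-out is the IC50 (nM) for inhibiting that accumulation. Values given in parentheses are percent inhibition at the concentration indicated.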

[7] = system: Rattus norvegicus; assay: Percent reduction in cholesterol levels in rats at <0.1 mg/kg; type: functional; how it was run: as §1
[8] = In vitro inhibitory activity against acetylated LDL-induced accumulation of cholesteryl esters in mouse peritoneal macrophages at <10 nM concentration; type: functional; how it was run: as §4
[9] = system: Rattus norvegicus; assay: Percent reduction in cholesterol levels in rats at 0.01 mg/kg; type: functional; how it was run: as §1
[10] = system: Rattus norvegicus; assay: Percent reduction in cholesterol levels in rats at <0.1 mg/kg; inactive; type: functional, organism-based; conditions: in the assay text read “>0.1 mg/kg” for “<0.1 mg/kg”; how it was run: as §1
[11] = system: Rattus norvegicus; assay: Percent reduction in cholesterol levels in rats at <1 mg/kg; type: functional; how it was run: as §1
[12] = system: Rattus norvegicus; assay: Percent reduction in cholesterol levels in rats at <0.01 mg/kg; type: functional; how it was run: as §1
[13] = system: Rattus norvegicus; assay: Percent reduction in cholesterol levels in rats at >0.1 mg/kg; inactive; type: functional, organism-based; how it was run: as §1
[14] = system: Rattus norvegicus; assay: Percent reduction in cholesterol levels in rats at >1 mg/kg; type: functional; how it was run: as §1
[15] = system: Rattus norvegicus; assay: In vivo hypocholesterolemic activity in cholesterol-fed rats by oral administration of compound by gavage in PEG400 as a vehicle; inactive at >1; type: functional, organism-based; how it was run: as §3
[16] = molecular target: T1, O-acyltransferase; assay: In vitro inhibitory activity against Acyl coenzyme A:cholesterol acyltransferase from rabbit intestinal microsomes; type: functional; how it was run: as §2
[17] = system: Rattus norvegicus; assay: Percent reduction in cholesterol levels in rats at 0.032 mg/kg; type: functional; how it was run: as §1

| Structure (SMILES) | ED50 [1] [mg/kg] | IC50 [3] [nM] | ED50 [5] [mg/kg] | IC50 [6] [nM] | also measured |
| --- | --- | --- | --- | --- | --- |
| Cc1cc(Cl)c(NC(=O)N(Cc2ccc(Oc3ccc(F)cc3)cc2)C2CCCCCC2)c(Cl)n1 | > 0.1 | 14 | – | – | Reduction [2]: 38% |
| CSc1nc(C)nc(SC)c1NC(=O)N(Cc1ccc(Oc2ccc(F)cc2)cc1)C1CCCCCC1 | 0.069 | 56 | 0.45 | 20 | Toxicity [4]: necrosis observed |
| CSc1cc(C)nc(SC)c1NC(=O)N(Cc1cccc(Oc2ccc(F)cc2)c1)C1CCCCCC1 | < 0.1 | 73 | – | 2.9 | – |
| Cc1cc(C)c(NC(=O)N(Cc2ccc(Oc3ccc(F)cc3)cc2)C2CCCCCC2)c(C)c1 | 0.045 | 25 | 5.3 | 80 | – |
| CSc1cc(C)nc(SC)c1NC(=O)N(Cc1ccc(Oc2ccc(F)cc2)cc1)C1CCOCC1 | < 0.1 | 46 | – | – | Reduction [7]: 58% |
| CSc1cc(C)nc(Cl)c1NC(=O)N(Cc1ccc(Oc2ccc(F)cc2)cc1)C1CCCCCC1 | 0.022 | 46 | 0.17 | 47 | Toxicity [4]: necrosis observed |
| O=C(Nc1c(F)cc(F)cc1F)N(Cc1ccccc1)Cc1cccc(-c2cc[nH]n2)c1 | – | – | – | 7400 | – |
| CSc1cc(C)nc(SC)c1NC(=O)N(Cc1ccc(Oc2ccc(F)cc2)cc1)C1CCCCC1 | < 0.01 | 23 | – | < 10 | Inhibition [8]: 61%; Reduction [9]: 63% |
| Cc1cc(S(C)(=O)=O)c(NC(=O)N(Cc2ccc(Oc3ccc(F)cc3)cc2)C2CCCCCC2)c(S(C)(=O)=O)n1 | 0.068 | 45 | 0.63 | 215 | – |
| CSc1cc(C)nc(S(C)(=O)=O)c1NC(=O)N(Cc1ccc(Oc2ccc(F)cc2)cc1)C1CCCCCC1 | > 0.1 | 78 | – | 15 | Reduction [10]: inactive |
| CSc1cc(C)nc(C)c1NC(=O)N(Cc1ccc(Oc2ccc(F)cc2)cc1)C1CCCCCC1 | – | 90 | < 1 | 35 | Reduction [11]: 72% |
| CSc1cc(C)nc(SC)c1NC(=O)N(Cc1ccc(Oc2ccc(Br)cc2)cc1)C1CCCCCC1 | 0.02 | 28 | – | < 10 | Inhibition [8]: 75% |
| COc1cc(C)nc(OC)c1NC(=O)N(Cc1ccc(Oc2ccc(F)cc2)cc1)C1CCCCCC1 | 0.032 | 33 | 4.5 | 350 | – |
| COc1ccc(CN(Cc2ccc(Oc3ccc(F)cc3)cc2)C(=O)Nc2c(SC)cc(C)nc2SC)cc1 | > 0.1 | 29 | – | – | Reduction [2]: 24% |
| CSc1cc(C)nc(SC)c1NC(=O)N(CCCc1ccccc1)Cc1ccc(Oc2ccc(F)cc2)cc1 | 0.025 | 28 | – | 40 | – |
| CSc1cc(C)nc(SC)c1NC(=O)N(Cc1ccc(Oc2ccc(F)cc2)cc1)C1CCCCCC1 | 0.034 | – | 0.11 | 48 | Toxicity [4]: necrosis observed |

| Structure (SMILES) | ED50 [1] [mg/kg] | IC50 [3] [nM] | ED50 [5] [mg/kg] | IC50 [6] [nM] | also measured |
| --- | --- | --- | --- | --- | --- |
| CSc1cc(C)nc(SC)c1NC(=O)N(Cc1ccccc1)Cc1ccc(Oc2ccc(F)cc2)cc1 | < 0.01 | 9.1 | – | < 10 | Inhibition [8]: 77%; Reduction [12]: 58% |
| Cc1ccc(NC(=O)N(Cc2ccc(Oc3ccc(F)cc3)cc2)C2CCCCCC2)c(Cl)n1 | > 0.1 | 19 | – | – | – |
| CSc1cc(C)nc(SC)c1NC(=O)N(Cc1ccccc1)Cc1ccc(Oc2ccc(Br)cc2)cc1 | 0.011 | 10 | < 0.1 | 14 | Reduction [7]: 54% |
| CSc1cc(C)nc(SC)c1NC(=O)N(Cc1ccccc1)Cc1cccc(-c2cc[nH]n2)c1 | – | – | – | 350 | – |
| COc1nc(C)ccc1NC(=O)N(Cc1ccc(Oc2ccc(F)cc2)cc1)C1CCCCCC1 | > 0.1 | 39 | – | – | Reduction [13]: inactive |
| Cc1cc(C)c(NC(=O)N(Cc2ccc(Oc3ccc(F)cc3)cc2)C2CCCCCC2)c(C)n1 | 0.044 | 62 | 0.77 | 240 | – |
| CSc1cc(C)nc(SC)c1NC(=O)N(CCc1ccccc1)Cc1ccc(Oc2ccc(F)cc2)cc1 | 0.016 | 16 | 2.7 | 6.1 | – |
| CSc1nc(C)cc(Cl)c1NC(=O)N(Cc1ccc(Oc2ccc(F)cc2)cc1)C1CCCCCC1 | < 0.1 | 12 | > 1 | 350 | Reduction [14]: 48%; Reduction [7]: 77% |
| Cc1cc(S(C)(=O)=O)c(NC(=O)N(Cc2ccc(Oc3ccc(F)cc3)cc2)C2CCCCCC2)c(Cl)n1 | > 0.1 | 30 | > 1 | 350 | Reduction [14]: 34%; Reduction [2]: 46% |
| CSc1cc(C)nc(SC)c1NC(=O)N(Cc1ccc(Oc2ccc(F)cc2)cc1)C(C)(C)c1ccccc1 | – | 24 | – | 52 | ED50 [15]: inactive |
| CSc1cc(C)nc(SC)c1NC(=O)N(Cc1ccc(Oc2ccc(F)cc2)cc1)[C@@H](C)c1ccccc1 | > 0.1 | 19 | – | 260 | Reduction [13]: inactive |
| CCOCCN(Cc1ccc(Oc2ccc(F)cc2)cc1)C(=O)Nc1c(SC)cc(C)nc1SC | > 0.1 | 24 | – | – | Reduction [2]: 26% |
| CSc1cc(C)nc(SC)c1NC(=O)N(Cc1ccc(Oc2ccc(F)cc2)cc1)Cc1c(C)cccc1C | – | – | – | 21 | IC50 [16]: 26 nM |
| COc1nc(C)cc(SC)c1NC(=O)N(Cc1ccc(Oc2ccc(F)cc2)cc1)C1CCCCCC1 | < 0.032 | 29 | 1.4 | 13 | Reduction [17]: 62% |
| CSc1cc(C)nc(SC)c1NC(=O)N(Cc1ccc(Oc2ccc(F)cc2)cc1)[C@H](C)c1ccccc1 | 0.095 | 19 | 4.6 | 110 | – |
